Screening data from PubChem BioAssay.
PolyA inhibitor = yeast polyadenylation inhibition; S. cerevisiae SKY197-pL101 polyadenylation reporter, beta-gal luminescence; efflux-impaired pdr1/pdr3 knockout yeast; score 100 = 6 SD above DMSO; activity score, % at 12 µM; 300,000 compounds, 0.02% hits;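 active means lowest replicate activity score at least 50, where 100 means six control SD above control mean; inconclusive means lowest score under 50 but half or more replicates reach 50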;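 further: yeast exposed to compound for 9 h at 30 °C; higher score means more reporter readthrough which indicates perturbed polyadenylation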
PERK inh = human PERK inhibition, primary cell-based screen; inhibition, % at 5.6 µM; CHO PERK-DD fusion, SEAP luminescence translation reporter; Q9NZJ5; 220,000 compounds, 0.17% hits; AID 1416;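 active means inhibition above the mean inhibition of all tested compounds plus 3 SD, set separately per screening campaign, cut at about 2.9% in these data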;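 further: PERK kinase domain activated by AP20187 dimerizer at 100 nM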
AHR activator = activators of human aryl hydrocarbon receptor; AHR-responsive luciferase reporter cells, luminescence; 320,000 compounds, 2.5% hits; activation, % at 5 µM; AID 2796; P35869; in the data active means activation above about 47%
Hsp70 act = Hsp70 transcriptional activation, primary screen | HeLa Hsp70 promoter luciferase reporter, luminescence; scaled: vehicle 0, proteasome-inhibitor control 100% | activation, % at 10 µM | 200,000 compounds, 0.04% hits | AID 1203;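 active means activation above the mean across all tested compounds plus 3 SD, cutoff set per campaign, cut at about 5.5% in these data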
STAT3 activator = activators of IL-6 induced STAT3 signaling; U3A cells, IL-6 STAT3-luciferase reporter, luminescence; 100% = signal with IL-6 EC80 alone; activation (% of control), % at 5.6 µM; 190,000 compounds, 0.91% hits; AID 871;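 active means activation above the screen-wide mean of compound activation plus 3 SD, cut at about 130% in these data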
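Material: STAT1-lacking human U3A cells, STAT3 luciferase reporter | Benchmarks: IL-6-only wells as 100% reference | Probe or stimulus: IL-6 (33 ng/mL) | Timing: Compound 1 h, then IL-6 6 h at 37 °C | Detection: Luminescence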
HSF1 inh = HSF1 inhibition; NIH3T3-HGL HSE-luciferase, MG132-induced, luminescence 8 h; stronger effect = lower value; activity change, negative = inhibition, % at 7.5 µM (by protocol); 300,000 compounds, 0.77% hits;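 active means more than half of replicate wells show activity change below -50%, luminescence cut by over half; inconclusive means some wells, but at most half, below -50%; inactive means no replicate well below -50%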;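 further: luciferase reports HSF-1 transcriptional activity via heat shock element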
AHR act confirm = confirmation of human aryl hydrocarbon receptor activators; shares compounds with AHR activator; human cells, AHR-responsive luciferase reporter, luminescence; activation, % at 9 µM; 2,300 compounds, 87% hits; AID 2845; in the data active means activation above about 49%;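 further: HepG2 hepatoma cells carrying a DRE-driven firefly luciferase reporter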
PXR counter = PXR activation, counter-screen for AHR activators; activation, % at 11.6 µM; 2,300 compounds, 88% hits; AID 434939; cell-based PXR reporter, luciferase luminescence; shares compounds with AHR activator; in the data active means activation above about 11%;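 further: human hepatoma DPX-2 cells expressing full-length human PXR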
Large screens that a line does not name were inactive (follow-up assays come after a bar, where shown). Only some compounds are listed: those with a hit (about 3.6% of all), similar ones and a draw of the others.

COc1cccc(NC(=S)N(C)C2CCN(C)CC2)c1	none (no result: PERK inh, Hsp70 act, STAT3 activator)
Cc1ccc(-c2ccc(=O)n(CC(=O)NCCN3CCCCC3C)n2)cc1 (stereo unspecified)	none (no result: HSF1 inh)
O=C(Nc1ccc(F)cc1)c1cnc(-c2ccccc2)nc1-c1ccccc1	AHR activator 124 | AHR act confirm 53 | PXR counter 81
Cc1ccc(OCC(=O)Nc2cccc(S(=O)(=O)N3CCCCCC3)c2)cc1C	none (no result: PERK inh, Hsp70 act, STAT3 activator)
O=c1oc2ccccc2n1CCc1ccccc1	AHR activator 94.1 | AHR act confirm 100.4 | PXR counter 33.8
CC(NC(=O)c1c(F)cccc1Cl)c1ccc(-n2ccnc2)cc1 (stereo unspecified)	AHR activator 127 (no result: PERK inh, Hsp70 act, STAT3 activator) | AHR act confirm 64 | PXR counter 19
C=CCN(CC=C)S(=O)(=O)c1ccc2nc(NC(=O)C3CCCO3)sc2c1 (stereo unspecified)	none
Cc1nccc(-c2ccc(-n3cnc4ccccc43)cc2)n1	AHR activator 83 | AHR act confirm 63
O=C(Nc1ccc(Cl)c([N+](=O)[O-])c1)c1ccncc1	none
CCCCCOc1ccc(Cn2ccnc2)cc1[N+](=O)[O-]	AHR activator 101 | AHR act confirm 75 | PXR counter 53
COc1ccccc1-c1oc2ccccc2c1C#CC1(O)CCCCC1	none (no result: PolyA inhibitor, PERK inh, Hsp70 act, STAT3 activator, HSF1 inh)
CC(=O)NC1C(=O)N=C(SC(C)C(=O)Nc2cccc(Cl)c2)NC1=O (stereo unspecified)	none
Cc1ccc(N=Nc2c(N)nn(-c3ccccc3)c2N)cc1	none
COc1ccccc1CNC(=O)c1cccc(S(=O)(=O)N(C)c2ccccc2)c1	none (no result: PolyA inhibitor, PERK inh, Hsp70 act, STAT3 activator, HSF1 inh)
Nc1nc(F)nc2c1ncn2[C@@H]1O[C@H](CO)[C@@H](O)[C@@H]1O	none
COc1ccc(CCNC(=O)C2CCN(C(=O)c3ccc(C(C)(C)C)cc3)CC2)cc1	none (no result: PERK inh, Hsp70 act, STAT3 activator)
O=C(Nc1ccc(Cl)cc1F)c1ccc2c(c1)C(=O)N(Cc1ccncc1)C2=O	AHR activator 99 (no result: PolyA inhibitor, PERK inh, Hsp70 act, STAT3 activator, HSF1 inh) | AHR act confirm 94 | PXR counter 11
Cn1c(=O)c([N+](=O)[O-])c(NCCCn2ccnc2)c2ccccc21	AHR activator 80 (no result: Hsp70 act, STAT3 activator) | AHR act confirm 110 | PXR counter 27
COc1ccc(Cl)cc1NCCC(O)c1ccc(F)cc1 (stereo unspecified)	AHR activator 89 (no result: PERK inh, Hsp70 act, STAT3 activator) | AHR act confirm inactive | PXR counter 40
Cc1ccc(OCC(=O)Oc2ccc(C)c(C)c2)cc1	none (no result: PERK inh, Hsp70 act, STAT3 activator)
COCCSc1nnc(NC(=O)c2ccc3c(c2)OCO3)s1	AHR activator 99 | AHR act confirm 89 | PXR counter 27
Clc1ccc(/C(Cc2nc3ccccc3[nH]2)=N\Nc2ccccc2)cc1	AHR activator 91 | AHR act confirm inactive | PXR counter 49
COc1ccc(/C=N/NS(=O)(=O)c2ccc(C)cc2)cc1OC(=O)c1ccccc1	none (no result: HSF1 inh)
COc1ccc(Cl)cc1-c1nc(-c2ccncc2)no1	none
C=CCn1c(SCC(=O)Nc2cc(C)on2)nnc1-c1ccccc1F	none (no result: PolyA inhibitor, PERK inh, Hsp70 act, STAT3 activator, HSF1 inh)
c1coc(C2Nc3ccccc3-c3nc4ccccc4n32)c1 (stereo unspecified)	AHR activator 129 | AHR act confirm 49 | PXR counter 71
O=C(Nc1ccc2c(c1)OCO2)c1ccc(Cl)s1	AHR activator 113.4 | AHR act confirm 85.1 | PXR counter 34.3
O=C(Nc1ccc(Br)cc1)c1cccc(S(=O)(=O)Nc2cnc3ccccc3c2)c1	AHR activator 82.5 | AHR act confirm 74.5 | PXR counter 12.4
